We go through ten compounds from ChEMBL document CHEMBL2029254, “Use of libraries to access new chemical space: applications to CRTH2” (Bioorg Med Chem Lett, 2012).

The target of assay [1] is T1, Prostaglandin D2 receptor 2 (Homo sapiens) (UniProt Q9Y5Y4).
T1 sequence (whole entry): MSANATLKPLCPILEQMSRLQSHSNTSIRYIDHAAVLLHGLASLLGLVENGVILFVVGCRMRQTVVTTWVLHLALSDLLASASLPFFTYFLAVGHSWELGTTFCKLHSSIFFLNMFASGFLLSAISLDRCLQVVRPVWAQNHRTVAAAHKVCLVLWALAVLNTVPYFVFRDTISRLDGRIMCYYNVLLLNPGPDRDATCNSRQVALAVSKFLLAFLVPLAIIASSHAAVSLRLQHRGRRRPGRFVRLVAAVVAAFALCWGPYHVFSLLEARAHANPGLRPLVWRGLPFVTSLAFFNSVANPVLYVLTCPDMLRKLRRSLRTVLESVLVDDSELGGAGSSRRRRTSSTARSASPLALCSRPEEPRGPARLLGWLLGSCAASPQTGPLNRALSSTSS
Nature of the assay: Displacement of [3H]PGD2 from human CRTH2 receptor expressed in CHO cell membrane at 2.8 uM after 120 mins by scintillation counting. The class given is cell membranes.

Assay [2] concerns the target T2, Prostaglandin D2 receptor 2 (Homo sapiens, UniProt Q9Y5Y4).
T2 sequence (Q9Y5Y4 whole entry): T1 sequence (whole entry)
Description: Displacement of [3H]PGD2 from human CRTH2 receptor expressed in CHO cell membrane after 120 mins by scintillation counting. The format is cell membranes. A digest of the protocol:
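Ki derived from the displacement IC50 by the Cheng–Prusoff relationship, using the KD and radioligand concentration supplied by the analyser. Values are geometric means of three or more independent determinations.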

Consider `CCc1nn(Cc2cccc(Br)c2)c(CC)c1CC(=O)O`, for which the inhibition in assay [1] was more than 40%. For the same compound, the Ki in assay [2] is 563 nM.
In the case of `CCc1nn(Cc2cc(Cl)ccc2Cl)c(CC)c1CC(=O)O`, the inhibition in assay [1] was more than 40%. Also, the affinity in assay [2], expressed as Ki, was 623 nM.
The compound `O=C(O)COc1ccccc1COc1ccc(Cl)cc1-c1ccno1` returned an inhibition in assay [1] of more than 40%. Moreover, affinity in assay [2] was put at a Ki of 247 nM.
On the same counts, the results for `Cc1ccc2cccc(OCc3ccccc3OCC(=O)O)c2n1` are more than 40% and 492 nM.
On the same counts, the results for `O=C(O)COc1ccccc1COc1ccc(F)cc1C1CC1` are more than 40% and 591 nM.
On the same counts, the results for `O=C(O)Cn1cnc2c1CCN(C(=O)c1csc(-c3ccccc3)n1)C2` are more than 40% and 752 nM.
`CCCNC(=O)c1ccccc1OCc1cccc(C)c1OCC(=O)O`: in assay [1], the inhibition is more than 40%. The compound further registered a Ki in assay [2] of 333 nM.
On the same counts, the results for `Cc1ccc(Cl)cc1OCc1ccccc1OCC(=O)O` are more than 40% and 520 nM.
On the same counts, the results for `CCc1nn(CC(=O)O)c(CC)c1Cc1ccc2ccccc2c1` are more than 40% and 631 nM.
For `CCc1nn(Cc2ccc3ccccc3c2)c(CC)c1CC(=O)O`, the inhibition in assay [1] was more than 40%. This compound had a Ki in assay [2] of 574 nM.
